{"data": "Assay results from different studies", "observed": "microbial growth", "note": "Compare with care: the assays were run in different laboratories."}
{"SMILES": "Cc1ccc(C)n1-c1ccc(-c2nnc(-c3ccc(N(C)C)cc3)[nH]2)cc1", "organism": "Aspergillus niger", "assay": "broth dilution", "test system": "ATCC6275", "MIC": "62.5 µg/mL"}
{"SMILES": "Cc1ccc2nc(-c3ccc([N+](=O)[O-])cc3)n(Cc3ccc(Cl)cc3)c2c1", "organism": "Aspergillus niger", "test system": "ATCC16404", "MIC": "64 µg/mL"}
{"SMILES": "CCCCCCCCCCCCN1CCNCC1", "organism": "Lodderomyces parapsilosis", "assay": "broth dilution", "test system": "ATCC22019", "setting": "48 h", "MIC": "1.95 µg/mL"}
{"SMILES": "CCOCCn1cnc2nc(NCc3ccc(Cl)c(Cl)c3)[nH]c(=O)c21", "organism": "Bacteroides fragilis", "assay": "agar dilution", "setting": "48 h", "MIC": "> 32 µg/mL"}
{"SMILES": "c1ccc2c(-c3nc4ccccc4[nH]3)c3ccccc3cc2c1", "organism": "Aspergillus niger", "test system": "ATCC16404", "MIC": "256 µg/mL"}
{"SMILES": "Cc1ccc(C)n1-c1ccc(C(=O)NNC=O)cc1", "organism": "Aspergillus niger", "assay": "broth dilution", "test system": "ATCC6275", "MIC": "250 µg/mL"}
{"SMILES": "CC[C@H](C)C[C@H](C)CCCCCCCCC(=O)N[C@H]1C[C@@H](O)[C@@H](NCCN)NC(=O)[C@@H]2[C@@H](O)CCN2C(=O)[C@H]([C@H](O)CCN)NC(=O)[C@H]([C@H](O)[C@@H](O)c2ccc(O)cc2)NC(=O)[C@@H]2C[C@@H](O)CN2C(=O)[C@H]([C@@H](C)O)NC1=O", "organism": "Lodderomyces parapsilosis", "assay": "broth dilution", "test system": "ATCC22019", "setting": "48 h", "MIC": "1.95 µg/mL"}
{"SMILES": "O=C1/C(=C/c2cc(O)c(O)c(O)c2)Oc2cccc(O)c21", "organism": "Lodderomyces parapsilosis", "assay": "broth dilution", "MIC": "16 µg/mL"}
{"SMILES": "CCCCCCCCCCCCCN1CCNCC1", "organism": "Lodderomyces parapsilosis", "assay": "broth dilution", "test system": "ATCC22019", "setting": "48 h", "MIC": "1.95 µg/mL"}
{"SMILES": "Cc1ncc([N+](=O)[O-])n1CCO", "organism": "Bacteroides fragilis", "assay": "agar dilution", "setting": "48 h", "MIC": "1 µg/mL"}
{"SMILES": "CC1=NN(CNc2ccc(C(=O)O)cc2)C(=O)C1=NNn1c(-c2ccccc2)nc2ccccc2c1=O", "organism": "Aspergillus niger", "assay": "broth dilution", "MIC": "50.5 µM"}
{"SMILES": "Cc1ccc2nc(-c3ccc([N+](=O)[O-])cc3)n(Cc3ccccc3)c2c1", "organism": "Aspergillus niger", "test system": "ATCC16404", "MIC": "256 µg/mL"}
{"SMILES": "CC[C@@H]([C@H](C)O)n1ncn(-c2ccc(N3CCN(c4ccc(OC[C@@H]5CO[C@@](Cn6cncn6)(c6ccc(F)cc6F)C5)cc4)CC3)cc2)c1=O", "organism": "Aspergillus brasiliensis", "test system": "ATCC16404", "setting": "72 h", "MIC": "< 0.3 µM"}
{"SMILES": "O=c1[nH]c(NCc2ccc(Cl)c(Cl)c2)nc2ncn(CCN3CCOCC3)c12", "organism": "Bacteroides fragilis", "assay": "agar dilution", "setting": "48 h", "MIC": "> 32 µg/mL"}
{"SMILES": "CCCCCCCCCCCCCN1CCN(CC(O)(Cn2cncn2)c2ccc(F)cc2F)CC1 (stereo not shown)", "organism": "Lodderomyces parapsilosis", "assay": "broth dilution", "test system": "ATCC22019", "setting": "48 h", "MIC": "< 0.24 µg/mL"}
{"SMILES": "Cc1cc(C)n(C(=O)c2ccc(-n3c(C)ccc3C)cc2)n1", "organism": "Aspergillus niger", "assay": "broth dilution", "test system": "ATCC6275", "MIC": "> 500 µg/mL"}
{"SMILES": "Clc1ccccc1-c1nc2ccccc2[nH]1", "organism": "Aspergillus niger", "test system": "ATCC16404", "MIC": "512 µg/mL"}
{"SMILES": "Cc1ccc(C)n1-c1ccc(-c2nnc(-c3c(Cl)cccc3Cl)[nH]2)cc1", "organism": "Aspergillus niger", "assay": "broth dilution", "test system": "ATCC6275", "MIC": "2 µg/mL"}
{"SMILES": "CCOc1ccc(-c2nc3ccccc3n2Cc2ccccc2)cc1", "organism": "Aspergillus niger", "test system": "ATCC16404", "MIC": "256 µg/mL"}
{"SMILES": "CCCCCCCCCCCCCCN1CCNCC1", "organism": "Lodderomyces parapsilosis", "test system": "ATCC22019", "MIC": "0.975 µg/mL"}
{"SMILES": "Cc1ccc2nc(-c3ccc([N+](=O)[O-])cc3)n(Cc3ccccc3Cl)c2c1", "organism": "Aspergillus niger", "test system": "ATCC16404", "MIC": "128 µg/mL"}
{"SMILES": "CC(=O)c1ccc(-c2ccc3oc(C(=O)c4cc(O)c(O)c(O)c4)cc3c2)cc1", "organism": "Lodderomyces parapsilosis", "assay": "broth dilution", "MIC": "2 to 4 µg/mL"}
{"SMILES": "Fc1ccc(C2(Cn3cncn3)CO2)c(F)c1 (stereo not shown)", "organism": "Lodderomyces parapsilosis", "assay": "broth dilution", "test system": "ATCC22019", "setting": "48 h", "MIC": "> 31.3 µg/mL"}
{"SMILES": "C=CCn1c(-c2ccc(Cl)cc2)nc2ccccc21", "organism": "Aspergillus niger", "test system": "ATCC16404", "MIC": "512 µg/mL"}
{"SMILES": "CCCCCCCCCCN1CCN(CC(O)(Cn2cncn2)c2ccc(F)cc2F)CC1 (stereo not shown)", "organism": "Lodderomyces parapsilosis", "assay": "broth dilution", "test system": "ATCC22019", "setting": "48 h", "MIC": "0.015 µg/mL"}
{"SMILES": "Clc1ccc(-c2nc3ccccc3[nH]2)cc1Cl", "organism": "Aspergillus niger", "test system": "ATCC16404", "MIC": "256 µg/mL"}
{"SMILES": "O=C1NN=C(N=Cc2ccc(O)c(O)c2)C1=NNn1c(-c2ccccc2)nc2ccccc2c1=O", "organism": "Aspergillus niger", "assay": "broth dilution", "MIC": "107 µM"}
{"SMILES": "CCCCCCCCCCCCCCN1CCN(CC(O)(Cn2cncn2)c2ccc(F)cc2F)CC1 (stereo not shown)", "organism": "Lodderomyces parapsilosis", "assay": "broth dilution", "test system": "ATCC22019", "setting": "48 h", "MIC": "> 31.3 µg/mL"}
